From ChEMBL document CHEMBL4052595, “Application of Residual Dipolar Couplings and Selective Quantitative NOE to Establish the Structures of Tetranortriterpenoids from Xylocarpus rumphii” (J Nat Prod, 2017)
Activity calls are given as the source filed them.

Tests used:
Format in all cases: functional, cell-based
OVCAR-4 = assay: Growth inhibition of human OVCAR4 cells at 10^-5 M incubated for 48 hrs by sulforhodamine B assay
Outline: (§1)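 Run in the NCI59 one-dose cell-line screen, with each compound tested at a single concentration of 1 × 10−5 M.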

CAKI-1 = assay: Growth inhibition of human Caki1 cells at 10^-5 M incubated for 48 hrs by sulforhodamine B assay; outline: as §1
SNB-75 = assay: Growth inhibition of human SNB75 cells at 10^-5 M incubated for 48 hrs by sulforhodamine B assay; outline: as §1
M14 = assay: Growth inhibition of human M14 cells at 10^-5 M incubated for 48 hrs by sulforhodamine B assay; outline: as §1
LOX IMVI = assay: Growth inhibition of human LOXIMVI cells at 10^-5 M incubated for 48 hrs by sulforhodamine B assay; outline: as §1
HCT-116 = assay: Growth inhibition of human HCT116 cells at 10^-5 M incubated for 48 hrs by sulforhodamine B assay; outline: as §1
NCI-H522 = assay: Growth inhibition of human NCI-H522 cells at 10^-5 M incubated for 48 hrs by sulforhodamine B assay; outline: as §1
T47D = assay: Growth inhibition of human T47D cells at 10^-5 M incubated for 48 hrs by sulforhodamine B assay
Outline: (§2)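 Tested at a single concentration of 1 × 10−5 M as part of the NCI59 cell-line one-dose screen.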

OVCAR-3 = assay: Growth inhibition of human OVCAR3 cells at 10^-5 M incubated for 48 hrs by sulforhodamine B assay; outline: as §1
Hs-578T = assay: Growth inhibition of human Hs 578T cells at 10^-5 M incubated for 48 hrs by sulforhodamine B assay; outline: as §1
BT-549 = assay: Growth inhibition of human BT549 cells at 10^-5 M incubated for 48 hrs by sulforhodamine B assay; outline: as §1
RXF 393 = assay: Growth inhibition of human RXF393 cells at 10^-5 M incubated for 48 hrs by sulforhodamine B assay; outline: as §1
MDA-MB-435 = assay: Growth inhibition of human MDA-MB-435 cells at 10^-5 M incubated for 48 hrs by sulforhodamine B assay; outline: as §1
SF-268 = assay: Growth inhibition of human SF268 cells at 10^-5 M incubated for 48 hrs by sulforhodamine B assay; outline: as §1
UACC-62 = assay: Growth inhibition of human UACC62 cells at 10^-5 M incubated for 48 hrs by sulforhodamine B assay; outline: as §2
OVCAR-8 = assay: Growth inhibition of human OVCAR8 cells at 10^-5 M incubated for 48 hrs by sulforhodamine B assay; outline: as §1
U-251 = assay: Growth inhibition of human U251 cells at 10^-5 M incubated for 48 hrs by sulforhodamine B assay; outline: as §2
NCI-H226 = assay: Growth inhibition of human NCI-H226 cells at 10^-5 M incubated for 48 hrs by sulforhodamine B assay; outline: as §1
RPMI-8226 = assay: Growth inhibition of human RPMI8226 cells at 10^-5 M incubated for 48 hrs by sulforhodamine B assay; outline: as §1
NCI/ADR-RES = assay: Growth inhibition of human NCI/ADR-RES cells at 10^-5 M incubated for 48 hrs by sulforhodamine B assay; outline: as §1
MDA-MB-231 = assay: Growth inhibition of human MDA-MB-231 cells at 10^-5 M incubated for 48 hrs by sulforhodamine B assay; outline: as §1
A498 = assay: Growth inhibition of human A498 cells at 10^-5 M incubated for 48 hrs by sulforhodamine B assay; outline: as §1
A549 = assay: Growth inhibition of human A549/ATCC cells at 10^-5 M incubated for 48 hrs by sulforhodamine B assay; outline: as §1
SN12C = assay: Growth inhibition of human SN12C cells at 10^-5 M incubated for 48 hrs by sulforhodamine B assay; outline: as §1
SF-295 = assay: Growth inhibition of human SF295 cells at 10^-5 M incubated for 48 hrs by sulforhodamine B assay; outline: as §1
UO-31 = assay: Growth inhibition of human UO31 cells at 10^-5 M incubated for 48 hrs by sulforhodamine B assay; outline: as §2
PC-3 = assay: Growth inhibition of human PC3 cells at 10^-5 M incubated for 48 hrs by sulforhodamine B assay; outline: as §1
UACC-257 = assay: Growth inhibition of human UACC257 cells at 10^-5 M incubated for 48 hrs by sulforhodamine B assay; outline: as §2
NCI-H460 = assay: Growth inhibition of human NCI-H460 cells at 10^-5 M incubated for 48 hrs by sulforhodamine B assay; outline: as §1
IGROV-1 = assay: Growth inhibition of human IGROV1 cells at 10^-5 M incubated for 48 hrs by sulforhodamine B assay; outline: as §1
SR = assay: Growth inhibition of human SR cells at 10^-5 M incubated for 48 hrs by sulforhodamine B assay; outline: as §1
SK-MEL-2 = assay: Growth inhibition of human SK-MEL-2 cells at 10^-5 M incubated for 48 hrs by sulforhodamine B assay; outline: as §1
KM12 = assay: Growth inhibition of human KM12 cells at 10^-5 M incubated for 48 hrs by sulforhodamine B assay; outline: as §1
ACHN = assay: Growth inhibition of human ACHN cells at 10^-5 M incubated for 48 hrs by sulforhodamine B assay; outline: as §1
OVCAR-5 = assay: Growth inhibition of human OVCAR5 cells at 10^-5 M incubated for 48 hrs by sulforhodamine B assay; outline: as §1
MOLT-4 = assay: Growth inhibition of human MOLT4 cells at 10^-5 M incubated for 48 hrs by sulforhodamine B assay; outline: as §1
SK-OV-3 = assay: Growth inhibition of human SKOV3 cells at 10^-5 M incubated for 48 hrs by sulforhodamine B assay; outline: as §1
SF-539 = assay: Growth inhibition of human SF539 cells at 10^-5 M incubated for 48 hrs by sulforhodamine B assay; outline: as §1
CCRF-CEM = assay: Growth inhibition of human CCRF-CEM cells at 10^-5 M incubated for 48 hrs by sulforhodamine B assay; outline: as §1
NCI-H23 = assay: Growth inhibition of human NCI-H23 cells at 10^-5 M incubated for 48 hrs by sulforhodamine B assay; outline: as §1
COLO 205 = assay: Growth inhibition of human COLO205 cells at 10^-5 M incubated for 48 hrs by sulforhodamine B assay; outline: as §1
HOP-62 = assay: Growth inhibition of human HOP62 cells at 10^-5 M incubated for 48 hrs by sulforhodamine B assay; outline: as §1
HL-60(TB) = assay: Growth inhibition of human HL-60(TB) cells at 10^-5 M incubated for 48 hrs by sulforhodamine B assay
Outline: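 Run in the NCI59 cell-line one-dose screen, with each compound tested at a single concentration of 1 × 10−5 M.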

SNB-19 = assay: Growth inhibition of human SNB19 cells at 10^-5 M incubated for 48 hrs by sulforhodamine B assay; outline: as §1
SW-620 = assay: Growth inhibition of human SW620 cells at 10^-5 M incubated for 48 hrs by sulforhodamine B assay; outline: as §2
HT-29 = assay: Growth inhibition of human HT-29 cells at 10^-5 M incubated for 48 hrs by sulforhodamine B assay; outline: as §1
786-0 = assay: Growth inhibition of human 786-0 cells at 10^-5 M incubated for 48 hrs by sulforhodamine B assay; outline: as §1
DU-145 = assay: Growth inhibition of human DU145 cells at 10^-5 M incubated for 48 hrs by sulforhodamine B assay; outline: as §1
HOP-92 = assay: Growth inhibition of human HOP92 cells at 10^-5 M incubated for 48 hrs by sulforhodamine B assay; outline: as §1
EKVX = assay: Growth inhibition of human EKVX cells at 10^-5 M incubated for 48 hrs by sulforhodamine B assay; outline: as §1
K562 = assay: Growth inhibition of human K562 cells at 10^-5 M incubated for 48 hrs by sulforhodamine B assay; outline: as §1
HCT-15 = assay: Growth inhibition of human HCT15 cells at 10^-5 M incubated for 48 hrs by sulforhodamine B assay; outline: as §1
TK-10 = assay: Growth inhibition of human TK10 cells at 10^-5 M incubated for 48 hrs by sulforhodamine B assay; outline: as §2
NCI-H322M = assay: Growth inhibition of human NCI-H322M cells at 10^-5 M incubated for 48 hrs by sulforhodamine B assay; outline: as §1
SK-MEL-28 = assay: Growth inhibition of human SK-MEL-28 cells at 10^-5 M incubated for 48 hrs by sulforhodamine B assay; outline: as §1
SK-MEL-5 = assay: Growth inhibition of human SK-MEL-5 cells at 10^-5 M incubated for 48 hrs by sulforhodamine B assay; outline: as §1
MCF7 = assay: Growth inhibition of human MCF7 cells at 10^-5 M incubated for 48 hrs by sulforhodamine B assay; outline: as §1
HCC 2998 = assay: Growth inhibition of human HCC2998 cells at 10^-5 M incubated for 48 hrs by sulforhodamine B assay; outline: as §1

Measured: growth inhibition (GI)

COC(=O)C[C@H]1[C@@]2(C)C[C@@]34O[C@@]5(C)O[C@]6([C@@H]7CC(=O)O[C@@H](c8ccoc8)[C@]7(C)CC[C@]6(O5)[C@@]13C)[C@@H](OC(C)=O)[C@@]4(OC(C)=O)[C@H]2OC(C)=O
inactive: all assays above
